Key:
HeLa [1] = assay: Induction of cell cycle arrest in human HeLa assessed as accumulation at S-phase at 5x10'-5 M after 24 hrs by FACS analysis (RVb = 62.2+/-4.4%); format: functional
NCI-H358 = assay: Cytotoxicity against human NCI-H358 cells after 72 hrs by MTT assay; format: functional; details: NCI-H358, 72 h
How it was run: (§1)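 Cells were seeded at 2 × 10^4 cells/mL and attached overnight at 37 °C, 5% CO2. They were then exposed for 72 h to compounds from aqueous stocks (working solutions 10^-3–10^-6 mol dm^-3). MTT was added for 4 h at 37 °C, formazan dissolved in DMSO, and absorbance read at 570 nm. GI50 is the mean ± SD of three independent experiments run in triplicate.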

HeLa [2] = assay: Induction of cell cycle arrest in human HeLa assessed as accumulation at S-phase at 5x10'-5 M after 48 hrs by FACS analysis (RVb = 62.2+/-4.4%); format: functional
HeLa [3] = assay: Induction of cell cycle arrest in human HeLa assessed as accumulation at G2/M-phase at 5x10'-5 M after 24 hrs by FACS analysis (RVb = […]); format: functional
HeLa [4] = assay: Induction of cell cycle arrest in human HeLa assessed as accumulation at G0/G1-phase at 5x10'-5 M after 48 hrs by FACS analysis (RVb = 62.2+/-4.4%); format: functional
HeLa [5] = assay: Cytotoxicity against human HeLa cells after 72 hrs by MTT assay; format: functional; how it was run: as §1
Caco-2 = assay: Cytotoxicity against human Caco2 cells after 72 hrs by MTT assay; format: functional; details: Caco-2, 72 h; how it was run: as §1
HeLa [6] = assay: Induction of cell cycle arrest in human HeLa assessed as accumulation at G2/M-phase at 5x10'-5 M after 72 hrs by FACS analysis (RVb = […]); format: functional
HEp-2 = assay: Cytotoxicity against human Hep2 cells after 72 hrs by MTT assay; format: functional; details: HEp-2, 72 h; how it was run: as §1
HeLa [7] = assay: Induction of cell cycle arrest in human HeLa assessed as accumulation at G0/G1-phase at 5x10'-5 M after 24 hrs by FACS analysis (RVb = 62.2+/-4.4%); format: functional
HeLa [8] = assay: Induction of cell cycle arrest in human HeLa assessed as accumulation at S-phase at 5x10'-5 M after 72 hrs by FACS analysis (RVb = 62.2+/-4.4%); format: functional
HeLa [9] = assay: Induction of cell cycle arrest in human HeLa assessed as accumulation at G2/M-phase at 5x10'-5 M after 48 hrs by FACS analysis (RVb = […]); format: functional
MCF7 = assay: Cytotoxicity against human MCF7 cells after 72 hrs by MTT assay; format: functional; details: MCF7, 72 h; how it was run: as §1
HeLa [10] = assay: Induction of cell cycle arrest in human HeLa assessed as accumulation at G0/G1-phase at 5x10'-5 M after 72 hrs by FACS analysis (RVb = 62.2+/-4.4%); format: functional
[11] = Cytotoxicity against MDCK cells after 72 hrs by MTT assay; format: cell-based, Canis lupus familiaris; details: dog; how it was run: as §1
AGS = assay: Cytotoxicity against human AGS cells after 72 hrs by MTT assay; format: functional; how it was run: as §1
MIA PaCa-2 = assay: Cytotoxicity against human MIAPaCa2 cells after 72 hrs by MTT assay; format: functional; details: MIA PaCa-2, 72 h; how it was run: as §1

## CN1CCN(c2ccc3[nH]c(-c4ccc5[nH]c(-c6ccc(O)cc6)nc5c4)nc3c2)CC1 [HOECHST 33258]
HeLa [1]
  Activity: 41.6%
NCI-H358
  GI50: 91.7 µM
HeLa [2]
  Activity: 42.6%
HeLa [3]
  Activity: 7.1%
HeLa [4]
  Activity: 49%
HeLa [5]
  GI50: 116 µM
Caco-2
  GI50: 84 µM
HeLa [6]
  Activity: 11.2%
HEp-2
  GI50: 132 µM
HeLa [7]
  Activity: 51.3%
HeLa [8]
  Activity: 43.1%
HeLa [9]
  Activity: 8.4%
MCF7
  GI50: 5.7 µM
HeLa [10]
  Activity: 45.7%
[11]
  GI50 at 72 h: 158 µM
AGS
  GI50: 112 µM
MIA PaCa-2
  GI50: 192 µM

From ChEMBL document CHEMBL1667800, “Synthesis, DNA/RNA affinity and antitumour activity of new aromatic diamidines linked by 3,4-ethylenedioxythiophene” (Eur J Med Chem, 2011)
